Experimental data taken from ChEMBL document CHEMBL1149569, “Aminopyrrolidineamide inhibitors of site-1 protease” (Bioorg Med Chem Lett, 2007).
One block for each molecule: values may come before it. The source made the active and inactive calls. No cut-off for these calls is given here.

Key:
[1] = biological target: T1, Membrane-bound transcription factor site-1 protease (Homo sapiens, UniProt Q14703); test: Inhibition of human S1P expressed in CHOK1 cells; format: cell-based, CHO-K1
T1 sequence (Q14703 whole entry): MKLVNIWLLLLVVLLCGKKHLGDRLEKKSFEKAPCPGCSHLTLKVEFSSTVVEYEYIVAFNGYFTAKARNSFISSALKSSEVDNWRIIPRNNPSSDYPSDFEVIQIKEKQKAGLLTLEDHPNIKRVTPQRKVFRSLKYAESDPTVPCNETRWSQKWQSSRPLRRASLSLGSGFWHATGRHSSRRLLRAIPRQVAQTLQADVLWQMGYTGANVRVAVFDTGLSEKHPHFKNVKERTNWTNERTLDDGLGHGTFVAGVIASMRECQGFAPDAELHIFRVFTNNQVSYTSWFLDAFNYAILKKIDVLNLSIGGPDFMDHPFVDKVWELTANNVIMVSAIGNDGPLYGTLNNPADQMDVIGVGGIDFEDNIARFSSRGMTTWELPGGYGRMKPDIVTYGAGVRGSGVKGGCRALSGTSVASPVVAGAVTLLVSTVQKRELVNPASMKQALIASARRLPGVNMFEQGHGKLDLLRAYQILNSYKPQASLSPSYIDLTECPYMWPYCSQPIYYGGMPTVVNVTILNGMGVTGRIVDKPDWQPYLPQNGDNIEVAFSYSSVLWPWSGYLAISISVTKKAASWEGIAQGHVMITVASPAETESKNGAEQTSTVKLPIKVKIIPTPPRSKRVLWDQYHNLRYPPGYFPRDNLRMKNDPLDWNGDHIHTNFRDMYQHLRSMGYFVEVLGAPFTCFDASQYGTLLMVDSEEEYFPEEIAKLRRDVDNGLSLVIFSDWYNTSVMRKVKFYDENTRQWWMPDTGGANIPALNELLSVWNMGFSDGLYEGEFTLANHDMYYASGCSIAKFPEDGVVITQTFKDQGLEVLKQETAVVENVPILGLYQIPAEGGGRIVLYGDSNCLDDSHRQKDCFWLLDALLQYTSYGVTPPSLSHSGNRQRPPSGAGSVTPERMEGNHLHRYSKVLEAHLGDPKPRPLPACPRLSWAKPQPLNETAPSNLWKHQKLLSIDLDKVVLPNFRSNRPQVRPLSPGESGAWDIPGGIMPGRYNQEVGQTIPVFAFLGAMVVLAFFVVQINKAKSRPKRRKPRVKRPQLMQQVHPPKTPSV

Mus musculus [2] = test: Antilipogenic activity in CD1 mouse assessed as reduction of fatty acid synthase gene expression at 30 mg/kg, ip every 6 hrs for 24 hrs; format: functional; set-up: scale not given: the % may be the effect or the level left; conditions: route intraperitoneal
Outline: (§1)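 Male CD1 mice, n = 5 per group, given 10 or 30 mg/kg/dose intraperitoneally every 6 h for 24 h (acute 24 h efficacy). Hepatic HMG-CoA synthase, fatty acid synthase and LDL receptor gene expression were measured in liver tissue samples. Cholesterol and fatty acid synthetic pathway activity was measured in the animals.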

HepG2 [3] = test: Inhibition of nuclear translocation of SREBP in HepG2 cells at 10 uM; format: functional, cell-based; conditions: Homo sapiens
Outline: (§2)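 Hep-G2 human liver cells in culture were treated at 10 µM. SREBP proteolytic processing and nuclear translocation were then assessed.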

Liver [4] = test: Reduction of HMG-CoA synthase expression in mouse liver; format: functional, tissue-based
HepG2 [5] = test: Inhibition of fatty acid synthesis in HepG2 cells at 10 uM; format: functional; conditions: Homo sapiens
Mus musculus [6] = test: Antilipogenic activity in CD1 mouse assessed as reduction of HMG-CoA synthase gene expression at 10 mg/kg, ip every 6 hrs for 24 hrs; format: functional; set-up: scale not given: the % may be the effect or the level left; conditions: route intraperitoneal; outline: as §1
Mus musculus [7] = test: Antilipogenic activity in CD1 mouse assessed as inhibition of cholesterol synthetic pathway at 10 mg/kg, ip every 6 hrs for 24 hrs; format: functional; set-up: scale not given: the % may be the effect or the level left; conditions: route intraperitoneal; outline: as §1
Liver [8] = test: Reduction of fatty acid synthase expression in mouse liver; format: functional, tissue-based
Hepatocyte = test: Reduction of fatty acid synthase expression in mouse hepatocytes; format: functional, cell-based
Mus musculus [9] = test: Antilipogenic activity in CD1 mouse assessed as reduction of HMG-CoA synthase gene expression at 30 mg/kg, ip every 6 hrs for 24 hrs; format: functional; set-up: scale not given: the % may be the effect or the level left; conditions: route intraperitoneal; outline: as §1
Hep-G2 (Homo sapiens) = test: Reduction of HMG-CoA synthase expression in human Hep-G2 cells
HepG2 [10] = test: Inhibition of LDL receptor gene expression in HepG2 cells; format: functional, cell-based; conditions: Homo sapiens
HepG2 [11] = test: Inhibition of proteolytic processing of SREBP in HepG2 cells at 10 uM; format: functional, cell-based; conditions: Homo sapiens; outline: as §2
[12] = biological target: Low-density lipoprotein receptor (Homo sapiens) (UniProt P01130); test: Inhibition of LDL receptor-mediated LDL internalization in HepG2 cells; format: cell-based
Sequence of Low-density lipoprotein receptor (Homo sapiens) (P01130 whole entry): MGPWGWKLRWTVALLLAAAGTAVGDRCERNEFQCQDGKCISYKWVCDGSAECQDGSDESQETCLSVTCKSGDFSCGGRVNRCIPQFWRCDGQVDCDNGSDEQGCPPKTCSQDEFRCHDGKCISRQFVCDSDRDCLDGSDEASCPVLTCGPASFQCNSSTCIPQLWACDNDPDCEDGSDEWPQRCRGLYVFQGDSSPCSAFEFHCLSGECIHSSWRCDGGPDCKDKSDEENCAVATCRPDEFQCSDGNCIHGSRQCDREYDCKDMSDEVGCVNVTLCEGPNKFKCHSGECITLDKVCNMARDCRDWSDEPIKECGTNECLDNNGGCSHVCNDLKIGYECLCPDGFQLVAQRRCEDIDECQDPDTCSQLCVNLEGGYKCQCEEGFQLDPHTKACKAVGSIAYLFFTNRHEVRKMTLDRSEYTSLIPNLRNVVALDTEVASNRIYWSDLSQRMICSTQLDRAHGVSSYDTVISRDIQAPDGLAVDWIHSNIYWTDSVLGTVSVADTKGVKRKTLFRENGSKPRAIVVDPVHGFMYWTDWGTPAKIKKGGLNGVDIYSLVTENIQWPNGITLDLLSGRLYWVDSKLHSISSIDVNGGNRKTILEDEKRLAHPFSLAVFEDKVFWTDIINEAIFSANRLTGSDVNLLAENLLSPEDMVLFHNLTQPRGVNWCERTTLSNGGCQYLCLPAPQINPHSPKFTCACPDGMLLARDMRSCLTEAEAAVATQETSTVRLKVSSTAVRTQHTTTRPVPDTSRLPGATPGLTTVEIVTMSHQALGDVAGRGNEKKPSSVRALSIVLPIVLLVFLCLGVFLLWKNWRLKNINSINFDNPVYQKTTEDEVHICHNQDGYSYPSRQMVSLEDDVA

Mus musculus [13] = test: Antilipogenic activity in CD1 mouse assessed as inhibition of fatty acid synthetic pathway at 30 mg/kg, ip every 6 hrs for 24 hrs; format: functional; set-up: scale not given: the % may be the effect or the level left; conditions: route intraperitoneal; outline: as §1
Mus musculus [14] = test: Antilipogenic activity in CD1 mouse assessed as inhibition of fatty acid synthetic pathway at 10 mg/kg, ip every 6 hrs for 24 hrs; format: functional; set-up: scale not given: the % may be the effect or the level left; conditions: route intraperitoneal; outline: as §1
Mus musculus [15] = test: Antilipogenic activity in CD1 mouse assessed as reduction of fatty acid synthase gene expression at 10 mg/kg, ip every 6 hrs for 24 hrs; format: functional; set-up: scale not given: the % may be the effect or the level left; conditions: route intraperitoneal; outline: as §1
Mus musculus [16] = test: Antilipogenic activity in CD1 mouse assessed as reduction of LDL receptor gene expression at 30 mg/kg, ip every 6 hrs for 24 hrs; format: functional; set-up: scale not given: the % may be the effect or the level left; conditions: route intraperitoneal; outline: as §1
[17] = biological target: Urokinase-type plasminogen activator (Homo sapiens, UniProt P00749); test: Inhibition of urokinase
Liver [18] = test: Inhibition of fatty acid synthesis in rat liver at 10 uM; format: functional
Liver [19] = test: Inhibition of cholesterol synthesis in rat liver; format: functional, tissue-based
HepG2 [20] = test: Inhibition of cholesterol synthesis in HepG2 cells; format: functional, cell-based; conditions: Homo sapiens
Coagulation factor X = Coagulation factor X (Homo sapiens, UniProt P00742); test: Inhibition of factor 10a
Sequence of Coagulation factor X (P00742 41-179 limits assumed): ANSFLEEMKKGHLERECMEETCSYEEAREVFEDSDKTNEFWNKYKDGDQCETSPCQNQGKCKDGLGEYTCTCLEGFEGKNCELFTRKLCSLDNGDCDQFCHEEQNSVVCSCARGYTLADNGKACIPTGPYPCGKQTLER
Sequence of Coagulation factor X (P00742 235-488 limits assumed): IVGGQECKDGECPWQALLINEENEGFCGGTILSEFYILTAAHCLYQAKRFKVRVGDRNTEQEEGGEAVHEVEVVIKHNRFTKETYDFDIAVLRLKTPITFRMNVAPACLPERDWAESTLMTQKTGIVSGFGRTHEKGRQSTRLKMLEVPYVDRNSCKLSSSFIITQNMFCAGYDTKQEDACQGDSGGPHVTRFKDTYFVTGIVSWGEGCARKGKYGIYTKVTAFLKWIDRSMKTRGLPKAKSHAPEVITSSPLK

[21] = Oral bioavailability in rat; format: ADME, organism-based; conditions: in vivo
[22] = Plasma clearance in rat; format: ADME, organism-based
Mus musculus [23] = test: Antilipogenic activity in CD1 mouse assessed as inhibition of cholesterol synthetic pathway at 30 mg/kg, ip every 6 hrs for 24 hrs; format: functional; set-up: scale not given: the % may be the effect or the level left; conditions: route intraperitoneal; outline: as §1

SMILES: CC(C)Oc1ccc(C(=O)N(Cc2ccccc2Cl)C2CCNC2)cc1 (centres undefined)
IC50 [1]: > 5000 nM

SMILES: CCN(CC)Cc1ccc(C(=O)N(CCc2ccccc2OC)[C@@H]2CCNC2)cc1
Activity (Mus musculus [2]): 75%
IC50 [1]: 170 nM
Activity (HepG2 [3]): Active
EC50 (Liver [4]): 300 nM
inhibition at 10 µM (HepG2 [5]): 43%
Activity (Mus musculus [6]): >80%
Activity (Mus musculus [7]): 50%
EC50 (Liver [8]): 2000 nM
EC50 (Hepatocyte): 2000 nM
Activity (Mus musculus [9]): >80%
EC50 (Hep-G2 (Homo sapiens)): 300 nM
Activity (HepG2 [10]): Active
Activity (HepG2 [11]): Active
Activity [12]: Active
Activity (Mus musculus [13]): 80%
Activity (Mus musculus [14]): 50%
Activity (Mus musculus [15]): 50%
Activity (Mus musculus [16]): 35%
IC50 [17]: 50000 nM
inhibition at 10 µM (Liver [18]): 43%
EC50 (Liver [19]): 600 nM
EC50 (HepG2 [20]): 600 nM
IC50 (Coagulation factor X): 100000 nM
bioavailability [21]: 5%
clearance [22]: 75 mL/min/kg
Activity (Mus musculus [23]): 80%

SMILES: CCN(CC)Cc1ccc(C(=O)N(CCc2ccccc2OC)[C@H]2CCNC2)cc1
IC50 [1]: 970 nM

SMILES: CCN(CC)Cc1ccc(C(=O)N(CCc2ccccc2Cl)C2CCNC2)cc1 (centres undefined)
IC50 [1]: 840 nM

SMILES: CC(C)Oc1ccc(C(=O)N(CCc2ccccc2Cl)C2CCN(C)C2)cc1 (centres undefined)
IC50 [1]: > 30000 nM

SMILES: CC(C)Oc1ccc(C(=O)N(CCc2ccccc2F)C2CCNC2)cc1 (centres undefined)
IC50 [1]: 9000 nM

SMILES: COc1ccccc1CCN(C(=O)c1ccc(CN2CCCCC2)cc1)C1CCNC1 (centres undefined)
IC50 [1]: 250 nM

SMILES: COc1ccccc1CCN(C(=O)c1ccc(CN2CC3CCC2C3)cc1)C1CCNC1 (centres undefined)
IC50 [1]: 95 nM

SMILES: COc1ccccc1CCN(C(=O)c1ccc(CN2CCCC(c3ccccc3C)C2)cc1)C1CCNC1 (centres undefined)
IC50 [1]: 37 nM

SMILES: CCN(CC)Cc1ccc(C(=O)N(CCc2ccc(Cl)cc2)C2CCNC2)cc1 (centres undefined)
IC50 [1]: 3700 nM

SMILES: O=C(c1ccc(CN2CCCCC2)cc1)N(CCc1ccccc1Cl)C1CCOC1 (centres undefined)
IC50 [1]: > 30000 nM

SMILES: O=C(c1ccc(OCc2ccccc2)cc1)N(CCc1ccccc1Cl)C1CCNC1 (centres undefined)
IC50 [1]: 590 nM

SMILES: O=C(c1ccc(OCc2ccccc2)cc1)N(CCc1cccc(Cl)c1)C1CCNC1 (centres undefined)
IC50 [1]: 510 nM

SMILES: CC(C)Oc1ccc(C(=O)N(CCc2ccccc2Cl)C2CCCNC2)cc1 (centres undefined)
IC50 [1]: > 30000 nM

SMILES: CC(C)Oc1ccc(C(=O)N(CCc2cccc(Cl)c2)C2CCNC2)cc1 (centres undefined)
IC50 [1]: 9600 nM

Second part, the molecule after the results:

IC50 [1]: 540 nM
SMILES: CCN(CC)Cc1ccc(C(=O)N(CCc2ccccc2OC)C2CCNC2)cc1 (centres undefined)

IC50 [1]: 430 nM
SMILES: CCN(CC)Cc1ccc(C(=O)N(CCc2c(Cl)cccc2Cl)C2CCNC2)cc1 (centres undefined)

IC50 [1]: 1600 nM
SMILES: CCN(CC)Cc1ccc(C(=O)N(CCc2ccccc2C)C2CCNC2)cc1 (centres undefined)

IC50 [1]: 16000 nM
SMILES: CCOc1ccccc1CCN(C(=O)c1ccc(CN(CC)CC)cc1)C1CCNC1 (centres undefined)

IC50 [1]: 8 nM
SMILES: Cc1ccccc1C1CCCN(Cc2ccc(C(=O)N(CCc3ccccc3Cl)C3CCNC3)cc2)C1 (centres undefined)

IC50 [1]: 310 nM
SMILES: COc1ccccc1CCN(C(=O)c1ccc(OCc2ccccc2)cc1)C1CCNC1 (centres undefined)

IC50 [1]: > 30000 nM
SMILES: CC(C)Oc1ccc(C(=O)N(CCc2ccccc2Cl)C2CNC2)cc1

IC50 [1]: 160 nM
SMILES: COc1ccccc1CCN(C(=O)c1ccc(CN2CCCC(C(N)=O)C2)cc1)C1CCNC1 (centres undefined)

IC50 [1]: > 30000 nM
SMILES: CC(C)Oc1ccc(C(=O)N(CCc2ccccc2Cl)C2CCN(C=O)C2)cc1 (centres undefined)

IC50 [1]: 1400 nM
SMILES: CC(C)Oc1ccc(C(=O)N(CCc2ccccc2Cl)C2CCNC2)cc1 (centres undefined)

IC50 [1]: 100 nM
SMILES: COc1ccccc1CCN(C(=O)c1ccc(CN[C@H]2CCCC[C@@H]2O)cc1)C1CCNC1 (some centres undefined)

IC50 [1]: > 30000 nM
SMILES: CC(C)Oc1ccc(C(=O)N(CCc2ccccc2Cl)C2CCSC2)cc1 (centres undefined)

IC50 [1]: 29 nM
SMILES: COc1ccccc1CCN(C(=O)c1ccc(CN2CC3CCCC2C3)cc1)C1CCNC1 (centres undefined)

IC50 [1]: 140 nM
SMILES: COC[C@@H]1CCCN1Cc1ccc(C(=O)N(CCc2ccccc2OC)C2CCNC2)cc1 (some centres undefined)
